Reference: ChEMBL document CHEMBL3045616, “Synthetic pyrazole derivatives as growth inhibitors of some phytopathogenic fungi” (J Agric Food Chem, 2007)

System: Globisporangium ultimum
Assay: Antifungal activity against logarithmic phase of Pythium ultimum ATCC 58812 assessed as growth inhibition at 10 ug/ml measured at 5 days post-drug treatment
Type: functional
Conditions: ATCC 58812, 120 h, read-out: GI
How it was run: (§1)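 Log-phase mycelium (from 10 mm stationary-phase disks grown on cellophane over PDA, pH 5.6, 26 ± 1 °C) moved to PDA with compound added from DMSO stock at 45 °C. Final concentrations were 10, 50 or 100 µg mL^-1, with 0.1% DMSO in test and control media. Colony diameter was read daily for 5 days, in triplicate, as % of untreated control.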

First: COC(=O)N(OC)c1ccccc1COc1ccn(-c2ccc(Cl)cc2)n1 [PYRACLOSTROBIN]
Second: O=c1c2cn[nH]c2[nH]c(=S)n1-c1ccc(Cl)cc1
The inhibition of growth at 10 µg/mL of the first is higher: 100% for the first, 1.7% for the second.

Compared with `CCOC(=O)c1cn[nH]c1NC(=S)Nc1cccc(C(F)(F)F)c1`, `CCOC(=O)c1cn[nH]c1NC(=S)NC1CCCCC1` is higher in inhibition of growth at 10 µg/mL: 23% for the first, 44.4% for the second.

Going from `Cc1[nH]nc(C(=O)NC2CC2)c1C(=O)O` to `CCOC(=O)c1c[nH]nc1N=C(S)Nc1ccc(Cl)cc1`, the inhibition of growth at 10 µg/mL rises from 3.2% to 38%.

First: O=c1c2cn[nH]c2[nH]c(=S)n1-c1ccc([N+](=O)[O-])cc1
Second: O=c1c2cn[nH]c2[nH]c(=S)n1-c1cccc(Cl)c1
The inhibition of growth at 10 µg/mL of the first is higher: 4.6% for the first, 2.2% for the second.

System: Globisporangium ultimum
Assay: Antifungal activity against logarithmic phase of Pythium ultimum ATCC 58812 assessed as growth inhibition at 50 ug/ml measured at 5 days post-drug treatment
Type: functional
Conditions: ATCC 58812, 120 h, read-out: GI
How it was run: as §1

Compared with `Cc1c(C(=O)O)c(C(=O)NC(C)(C)C)nn1C`, `Cc1[nH]nc(C(=O)NC2CC2)c1C(=O)O` is higher in inhibition of growth at 50 µg/mL: 12.5% for the first, 32.9% for the second.

Going from `O=c1c2cn[nH]c2[nH]c(=S)n1-c1ccc(Br)cc1` to `O=c1c2cn[nH]c2[nH]c(=S)n1-c1ccc(Cl)cc1`, the inhibition of growth at 50 µg/mL falls from 22.5% to 12.2%.

Going from `CCOC(=O)c1cn[nH]c1NC(=S)Nc1ccc(Br)cc1` to `CCOC(=O)c1cn[nH]c1NC(=S)Nc1cccc(C(F)(F)F)c1`, the inhibition of growth at 50 µg/mL rises from 2% to 24.2%.

Going from `COC(=O)N(OC)c1ccccc1COc1ccn(-c2ccc(Cl)cc2)n1` [PYRACLOSTROBIN] to `CCOC(=O)c1c[nH]nc1N=C(S)Nc1ccc(Cl)cc1`, the inhibition of growth at 50 µg/mL falls from 100% to 52.9%.

First: CCOC(=O)c1cn[nH]c1NC(=S)NC1CCCCC1
Second: O=c1c2cn[nH]c2[nH]c(=S)n1-c1cccc(Cl)c1
The inhibition of growth at 50 µg/mL of the first is higher: 59% for the first, 4.1% for the second.

Work on `O=c1c2cn[nH]c2[nH]c(=S)n1-c1ccc([N+](=O)[O-])cc1` yielded an inhibition of growth at 50 µg/mL of 8.7%.

System: Pyricularia grisea
Assay: microbe, parasite or virus in culture
Type: functional
Conditions: ATCC 64413, 120 h, read-out: GI

Compared with `Cc1c(C(=O)O)c(C(=O)NC(C)(C)C)nn1C`, `Cc1[nH]nc(C(=O)NC2CC2)c1C(=O)O` is higher in inhibition of growth at 10 µg/mL: 0.9% for the first, 3.6% for the second.

First: Cc1cccc2sc3nncn3c12 [TRICYCLAZOLE]
Second: CCOC(=O)c1c[nH]nc1N=C(S)Nc1ccc(Cl)cc1
The inhibition of growth at 10 µg/mL of the first is lower: 0% for the first, 21.4% for the second.

Going from `CCOC(=O)c1cn[nH]c1NC(=S)Nc1ccc(Br)cc1` to `CCOC(=O)c1cn[nH]c1NC(=S)Nc1cccc(C(F)(F)F)c1`, the inhibition of growth at 10 µg/mL rises from 16.1% to 29.4%.

Going from `CCOC(=O)c1cn[nH]c1NC(=S)NC1CCCCC1` to `CCNC(=S)Nc1[nH]ncc1C(=O)OCC`, the inhibition of growth at 10 µg/mL falls from 29.8% to 13.8%.

System: Botrytis cinerea
Assay: Antifungal activity against logarithmic phase of Botryotinia fuckeliana ATCC 48339 assessed as growth inhibition at 50 ug/ml measured at 5 days post-drug treatment
Type: functional
Conditions: ATCC 48339, 120 h, read-out: GI
How it was run: as §1

Going from `Cc1c(C(=O)O)c(C(=O)NC(C)(C)C)nn1C` to `Cc1[nH]nc(C(=O)NC2CC2)c1C(=O)O`, the inhibition of growth at 50 µg/mL rises from 9.6% to 10.6%.

Going from `O=c1c2cn[nH]c2[nH]c(=S)n1-c1cccc(Cl)c1` to `CCOC(=O)c1c[nH]nc1N=C(S)Nc1ccc(Cl)cc1`, the inhibition of growth at 50 µg/mL rises from 8.5% to 21%.

System: Pyricularia grisea
Assay: microbe, parasite or virus in culture
Type: functional, organism-based
Conditions: ATCC 64413, 120 h

Going from `Cc1cccc2sc3nncn3c12` [TRICYCLAZOLE] to `CCOC(=O)c1cn[nH]c1NC(=S)Nc1cccc(C(F)(F)F)c1`, the IC50 falls from 474 µM to 224 µM (2.1-fold).

System: Globisporangium ultimum
Assay: Antifungal activity against logarithmic phase of Pythium ultimum ATCC 58812 assessed as growth inhibition at 100 ug/ml measured at 5 days post-drug treatment
Type: functional
Conditions: ATCC 58812, 120 h, read-out: GI
How it was run: as §1

Going from `Cc1c(C(=O)O)c(C(=O)NC(C)(C)C)nn1C` to `Cc1[nH]nc(C(=O)NC2CC2)c1C(=O)O`, the inhibition of growth at 100 µg/mL falls from 41.3% to 39.9%.

Going from `O=c1c2cn[nH]c2[nH]c(=S)n1-c1ccc(Br)cc1` to `O=c1c2cn[nH]c2[nH]c(=S)n1-c1ccc(Cl)cc1`, the inhibition of growth at 100 µg/mL falls from 61.8% to 37.8%.

Compared with `CCOC(=O)c1cn[nH]c1NC(=S)Nc1ccc(Br)cc1`, `CCOC(=O)c1cn[nH]c1NC(=S)Nc1cccc(C(F)(F)F)c1` is higher in inhibition of growth at 100 µg/mL: 3.1% for the first, 28% for the second.

First: COC(=O)N(OC)c1ccccc1COc1ccn(-c2ccc(Cl)cc2)n1 [PYRACLOSTROBIN]
Second: CCOC(=O)c1c[nH]nc1N=C(S)Nc1ccc(Cl)cc1
The inhibition of growth at 100 µg/mL of the first is higher: 100% for the first, 61.5% for the second.

Compared with `CCOC(=O)c1cn[nH]c1NC(=S)NC1CCCCC1`, `CCNC(=S)Nc1[nH]ncc1C(=O)OCC` is lower in inhibition of growth at 100 µg/mL: 63.9% for the first, 20% for the second.

Going from `O=c1c2cn[nH]c2[nH]c(=S)n1-c1ccc([N+](=O)[O-])cc1` to `O=c1c2cn[nH]c2[nH]c(=S)n1-c1cccc(Cl)c1`, the inhibition of growth at 100 µg/mL falls from 13.7% to 10.8%.

System: Botrytis cinerea
Assay: Antifungal activity against logarithmic phase of Botryotinia fuckeliana ATCC 48339 assessed as growth inhibition at 100 ug/ml measured at 5 days post-drug treatment
Type: functional
Conditions: ATCC 48339, 120 h, read-out: GI
How it was run: as §1

Compared with `Cc1c(C(=O)O)c(C(=O)NC(C)(C)C)nn1C`, `COC(=O)c1c(C(=O)O)nn(C)c1C` is lower in inhibition of growth at 100 µg/mL: 61.9% for the first, 3.3% for the second.

Going from `CCOC(=O)c1cn[nH]c1NC(=S)Nc1ccc(Br)cc1` to `CCOC(=O)c1cn[nH]c1NC(=S)Nc1cccc(C(F)(F)F)c1`, the inhibition of growth at 100 µg/mL rises from 16.3% to 23.2%.

Going from `Cc1[nH]nc(C(=O)NC2CC2)c1C(=O)O` to `CCOC(=O)c1c[nH]nc1N=C(S)Nc1ccc(Cl)cc1`, the inhibition of growth at 100 µg/mL rises from 19.2% to 46.2%.

First: O=c1c2cn[nH]c2[nH]c(=S)n1-c1ccc([N+](=O)[O-])cc1
Second: O=c1c2cn[nH]c2[nH]c(=S)n1-c1ccc(Cl)cc1
The inhibition of growth at 100 µg/mL of the first is lower: 2.1% for the first, 31.7% for the second.

For `O=c1c2cn[nH]c2[nH]c(=S)n1-c1cccc(Cl)c1`, the inhibition of growth at 100 µg/mL was 27.3%.

System: Globisporangium ultimum
Assay: Antifungal activity against logarithmic phase of Pythium ultimum Trow ATCC 58812 assessed as growth inhibition measured at 5 days post-drug treatment
Type: functional, organism-based
Conditions: ATCC 58812, 120 h
How it was run: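 Log-phase mycelium grown on cellophane over PDA (pH 5.6, 26 ± 1 °C) moved to PDA containing compound at 10, 50 and 100 µg mL^-1 final, with 0.1% DMSO in test and control media. Colony diameter was measured daily for 5 days, in triplicate, relative to untreated controls. IC50 came from curves of activity (%) versus log inhibitor concentration.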

With `COC(=O)N(OC)c1ccccc1COc1ccn(-c2ccc(Cl)cc2)n1` [PYRACLOSTROBIN] the IC50 was < 10 µM.

System: Pyricularia grisea
Assay: microbe, parasite or virus in culture
Type: functional
Conditions: ATCC 64413, 120 h, read-out: GI
Remark: another data set of the same source

Compared with `Cc1c(C(=O)O)c(C(=O)NC(C)(C)C)nn1C`, `Cc1[nH]nc(C(=O)NC2CC2)c1C(=O)O` is higher in inhibition of growth at 50 µg/mL: 4.1% for the first, 5.9% for the second.

First: O=c1c2cn[nH]c2[nH]c(=S)n1-c1ccc(Br)cc1
Second: O=c1c2cn[nH]c2[nH]c(=S)n1-c1cccc(Cl)c1
The inhibition of growth at 50 µg/mL of the first is higher: 18% for the first, 1% for the second.

Going from `Cc1cccc2sc3nncn3c12` [TRICYCLAZOLE] to `CCOC(=O)c1c[nH]nc1N=C(S)Nc1ccc(Cl)cc1`, the inhibition of growth at 50 µg/mL rises from 24% to 33.6%.

Going from `CCOC(=O)c1cn[nH]c1NC(=S)Nc1ccc(Br)cc1` to `CCOC(=O)c1cn[nH]c1NC(=S)Nc1cccc(C(F)(F)F)c1`, the inhibition of growth at 50 µg/mL rises from 27.1% to 46.3%.

Compared with `CCOC(=O)c1cn[nH]c1NC(=S)NC1CCCCC1`, `CCNC(=S)Nc1[nH]ncc1C(=O)OCC` is lower in inhibition of growth at 50 µg/mL: 26.7% for the first, 18.1% for the second.

`CCn1c(=S)[nH]c2[nH]ncc2c1=O` showed an inhibition of growth at 50 µg/mL of 3.6%.

System: Pyricularia grisea
Assay: microbe, parasite or virus in culture
Type: functional
Conditions: ATCC 64413, 120 h, read-out: GI
Remark: another data set of the same source

Going from `Cc1c(C(=O)O)c(C(=O)NC(C)(C)C)nn1C` to `COC(=O)c1c(C(=O)O)nn(C)c1C`, the inhibition of growth at 100 µg/mL rises from 5.8% to 8.4%.

First: O=c1c2cn[nH]c2[nH]c(=S)n1-c1ccc(Br)cc1
Second: O=c1c2cn[nH]c2[nH]c(=S)n1-c1cccc(Cl)c1
The inhibition of growth at 100 µg/mL of the first is higher: 20% for the first, 5% for the second.

First: Cc1cccc2sc3nncn3c12 [TRICYCLAZOLE]
Second: CCOC(=O)c1c[nH]nc1N=C(S)Nc1ccc(Cl)cc1
The inhibition of growth at 100 µg/mL of the first is higher: 62% for the first, 36.7% for the second.

Going from `CCOC(=O)c1cn[nH]c1NC(=S)Nc1ccc(Br)cc1` to `CCOC(=O)c1cn[nH]c1NC(=S)Nc1cccc(C(F)(F)F)c1`, the inhibition of growth at 100 µg/mL rises from 27.2% to 51%.

Compared with `CCOC(=O)c1cn[nH]c1NC(=S)NC1CCCCC1`, `CCNC(=S)Nc1[nH]ncc1C(=O)OCC` is lower in inhibition of growth at 100 µg/mL: 36% for the first, 28.9% for the second.

Compared with `Cc1[nH]nc(C(=O)NC2CC2)c1C(=O)O`, `CCn1c(=S)[nH]c2[nH]ncc2c1=O` is lower in inhibition of growth at 100 µg/mL: 9% for the first, 4.1% for the second.
